Experimental data from article PMC8404201 (Journal of Medicinal Chemistry, 2021).
“Also recorded” adds a separate entry of the source.

How the values were obtained:
[1] = Pilot mouse pharmacokinetic study; type: in vivo, BALB/c mice; details: mice; for gross toxicity after single IV dose: single low-dose 10 mg/kg IV
[2] = Tolerability of repeated daily IP injection in mice; type: in vivo; details: 10 sequential daily IP injections, 10 mg/kg (34 in 100% DMSO)
Summary of the method: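 Mice got 10 sequential daily IP injections of test compound dissolved in 100% DMSO. They were monitored for clinical adverse signs.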

| Compound | gross toxicity after single IV dose [1] | tolerability / adverse events after repeated daily IP injection [2] | apparent oral bioavailability (F) ([1]; PO vs IV, 10 mg/kg) [%] |
| --- | --- | --- | --- |
| CN(C)c1ccc2cc(-c3cc(Cl)cc(Cl)c3)c(N)nc2c1 [Compound 27, 3-[3,5-Dichlorophenyl]-N^7,N^7-dimethylquinoline-2,7-diamine] | no gross toxicity | not observed; also recorded: tolerable | – |
| CN(C)c1ccc2cc(-c3cn(C)c4ccccc34)c(N)nc2c1 [Compound 34, 3-[3-(N-Methylindolyl)-N^7,N^7-dimethyl]-2,7-quinolinediamine] | no gross toxicity | toxic | < 20 |
